Assay outcomes as filed in PubChem.
A selection: hits, their analogues and other compounds. The true share with any hit is near 1.8%.
HTRA1 inhibitor: HTRA1 serine protease inhibitors, primary screen, biochemical, fluorescence polarization, HTS; Q92743; recombinant HTRA1, FP-rhodamine activity-based probe; inhibition, % at 5.96 µM; actives 0.5% (n = 340,000); AID 504803, 2011; in the data active means inhibition above about 36%
Target sequence (Q92743 whole entry, looked up): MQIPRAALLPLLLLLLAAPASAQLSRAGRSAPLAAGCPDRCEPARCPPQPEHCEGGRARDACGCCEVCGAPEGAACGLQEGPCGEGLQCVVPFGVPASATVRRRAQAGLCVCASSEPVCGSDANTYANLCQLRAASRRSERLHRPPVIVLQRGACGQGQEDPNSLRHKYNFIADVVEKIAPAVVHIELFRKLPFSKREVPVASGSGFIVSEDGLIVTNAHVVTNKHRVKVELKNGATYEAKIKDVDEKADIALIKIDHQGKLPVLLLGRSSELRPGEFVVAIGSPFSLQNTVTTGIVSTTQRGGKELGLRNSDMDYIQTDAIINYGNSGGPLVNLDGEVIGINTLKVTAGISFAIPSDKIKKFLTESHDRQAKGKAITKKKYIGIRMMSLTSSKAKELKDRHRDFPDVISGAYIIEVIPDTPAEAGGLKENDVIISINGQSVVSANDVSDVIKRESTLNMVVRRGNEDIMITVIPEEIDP
SIAE primary: human SIAE inhibitors, primary screen, biochemical, fluorescence polarization, FP-Rh probe, 1536-well HTS | inhibition, % at 9.66 µM | SIAE FP-Rh probe binding | actives 0.69% (n = 370,000) | Sialate O-acetylesterase (Homo sapiens), Q9HAT2;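 active means inhibition above a cutoff: mean of compounds within the control limits plus 3 SD of those, cut at about 17% in these data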
Tn6 DDE FP: inhibitors of Tn6 peptide binding to fibrin DD(E), primary screen, biochemical, fluorescence polarization, human fibrin, Tn6 probe | Fibrinogen beta chain (Homo sapiens), P02675 | actives 0.21% (n = 370,000) | inhibition, % at 8.3 µM | AID 720509, 2013 | Fibrin DD(E) TRITC-Tn6 fluorescence polarization displacement;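 active means inhibition above a per-campaign cutoff: mean of compounds within control limits plus 3 SD, cut at about 15% in these data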
mABHD4 FP: ABHD4 inhibitors, primary screen, biochemical, fluorescence polarization, mouse; (Lyso)-N-acylphosphatidylethanolamine lipase (Mus musculus), Q8VD66; purified mABHD4, FP-Rh probe fluorescence polarization; inhibition, % at 8.92 µM; actives 0.54% (n = 370,000); AID 720543, 2013;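 active means inhibition exceeding the mean over every tested compound plus 3 SD, cut at about 30% in these data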
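Material: mouse ABHD4 enzyme, wild type; Benchmarks: S159A mutant high control, sample median low control; Buffer or medium: HEPES pH 7.0, NaCl, Pluronic buffer; Signal: fluorescence polarization; Read-out: percent inhibition of probe binding, normalized to plate controls; Timing: pre-incubation 45 min, probe exposure 60 min, at 25 °C; Dosing: 8.92 µM, single dose.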
Tn7 DDE FP: inhibitors of Tn7 peptide binding to fibrin DD(E), primary screen, biochemical, fluorescence polarization, human fibrin, Tn7 probe; Fibrinogen beta chain (Homo sapiens), P02675; FP displacement of FITC-Tn7 peptide from fibrin DD(E); 0% = median of compound wells per plate; inhibition, % at 8.3 µM; actives 0.13% (n = 370,000); AID 720508, 2013;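 active means inhibition above the mean of compounds falling within the control limits plus 3 SD of them, cut at about 14% in these data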
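assay system = human clot-derived fibrin DD(E) complex | quantity = Fibrin-DD(E) at 2 µM final | timing = 10 min preincubation, 3 h with tracer, room temperature | signal = fluorescence polarization | measure = percent inhibition | benchmarks = high control wells with 10 µM unlabelled Aha-Tn7 peptide (full inhibition) | replicates = singlicate testing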
TCR CD3 inh: inhibitors of human TCR-CD3 interaction, primary screen, biochemical, fluorescence, TAMRA-labeled TCR probe; inhibition, % at 9.4 µM; actives 0.37% (n = 360,000); AID 651800, 2012;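 further: recombinant mutant TCR 2C K166C tagged with TAMRA read by polarization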
HTRA1 conf: HTRA1 protease inhibitors, retest, confirmation, biochemical, fluorescence polarization | recombinant HTRA1, FP-rhodamine activity-based probe | actives 66% (n = 1,600) | AID 540248, 2011 | shares compounds with HTRA1 inhibitor | inhibition, % at 5.96 µM;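 active means mean inhibition over three repeats above a set limit taken from the earlier primary screen, cut at about 37% in these data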;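 further: inhibitors block probe binding so polarization drops and inhibition rises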
BSA probe FL: compounds interfering with TAMRA-BSA probe, counter-screen for TCR-CD3 interaction inhibitor project, biochemical, fluorescence, TAMRA-labeled BSA; TAMRA-labeled BSA probe fluorescence counterscreen; inhibition, % at 9.4 µM; shares compounds with TCR CD3 inh; actives 10% (n = 1,200); in the data active means inhibition above about 23%
TCR-CD3 inh conf: TCR-CD3 interaction inhibitors, retest, confirmation, biochemical, fluorescence, TAMRA-labeled TCR probe | shares compounds with TCR CD3 inh | TAMRA-labeled TCR probe fluorescence binding assay | inhibition, % at 9.4 µM | actives 48% (n = 1,200)
Tn7 DDE conf: inhibitors of Tn7 peptide binding to fibrin DD(E), confirmation, biochemical, fluorescence polarization, human fibrin, Tn7 probe; shares compounds with Tn7 DDE FP; FP displacement of TRITC-Tn7 peptide from DD(E); 0% set at plate's compound-well median; inhibition, % at 8.3 µM; actives 5% (n = 460); AID 720628, 2013;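 active means inhibition above the campaign cutoff, the mean of compounds within control limits plus 3 SD, cut at about 14% in these data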;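 further: displacers lower polarization since freed probe rises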
Tn7 DDE ctr: DD(E)-Tn7 binding inhibition, counter-screen. inhibition, % at 8.3 µM. fibrin DD(E), TRITC-Tn7 probe displacement, fluorescence polarization. AID 720633. shares compounds with Tn7 DDE FP. actives 3% (n = 460);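 active means inhibition above the cutoff, the mean of compounds lying between the control bounds plus 3 SD of those compounds, cut at about 17% in these data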
ABHD4 confirm: ABHD4 inhibitors, retest, confirmation, biochemical, fluorescence polarization, mouse. purified mABHD4, FP-Rh probe fluorescence polarization. shares compounds with mABHD4 FP. inhibition, % at 8.92 µM. actives 55% (n = 1,800). AID 720658, 2013;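 active means mean inhibition across replicates above the hit cutoff set in the primary screen, cut at about 30% in these data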
SIAE confirm: human SIAE inhibitors, retest, confirmation, biochemical, fluorescence polarization, FP-Rh probe, triplicate; shares compounds with SIAE primary; SIAE FP-Rh activity-based probe; inhibition, % at 9.66 µM; actives 13% (n = 2,300); AID 1117263, 2014;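 active means mean inhibition of the replicates above the hit cutoff set in the primary screen, cut at about 17% in these data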;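 further: inhibitors lower polarization as more probe stays unbound to SIAE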
Of the large screens only hits and unclear results are named; the others gave an inactive call (follow-up assays come after a bar, where shown). Unless noted, no stated cut-off is given here; in the data, active means inhibition above about 19%; inactive means the rest.

COc1ccc(CNS(=O)(=O)/C=C/c2ccc(OC)cc2CNC(=O)OC(C)(C)C)cc1	none (no result: HTRA1 inhibitor, TCR CD3 inh)
O=Cc1ccc(-c2cccs2)s1	none
CC(C)Oc1cccc(-c2csc(N3CCC(C(N)=O)CC3)n2)c1	none (no result: HTRA1 inhibitor, TCR CD3 inh)
Oc1ccc(C2=Nn3c(nnc3-c3ccco3)SC2)cc1O	HTRA1 inhibitor 44, SIAE primary 30, mABHD4 FP 43, TCR CD3 inh 22 | HTRA1 conf inactive | ABHD4 confirm 40 | SIAE confirm inactive
O=C(NCc1ccccn1)C1Nc2ccc(OC(F)(F)F)cc2C2C=CCC12 (configuration not stated)	HTRA1 inhibitor 43, SIAE primary 17, mABHD4 FP 48 | HTRA1 conf inactive | ABHD4 confirm inactive | SIAE confirm inactive
O=S1(=O)c2ccc(N3CCSCC3)cc2Oc2ccccc2CN1Cc1cn(Cc2ccc(C(F)(F)F)cc2)nn1	none (no result: HTRA1 inhibitor, TCR CD3 inh)
CCOC(=O)c1csc(NC(=O)C2CCCN(S(=O)(=O)c3ccccc3[N+](=O)[O-])C2)n1 (configuration not stated)	none (no result: HTRA1 inhibitor, TCR CD3 inh)
O=C(Nc1cccnc1)c1ccc2nc(-c3ccccc3)c(-c3ccccc3)nc2c1	none
O=C(CC1Nc2cccc3cccc(c23)NC1=O)Nc1ccccc1 (configuration not stated)	HTRA1 inhibitor 72, SIAE primary 23, mABHD4 FP 32 | HTRA1 conf inactive | ABHD4 confirm 42 | SIAE confirm inactive
CCOC(=O)c1nc(Nc2ccc(Nc3ccccc3)cc2)c2ccccc2n1	HTRA1 inhibitor 46, SIAE primary 22 | HTRA1 conf 60 | SIAE confirm inactive
O=C1C=CC2=C3c4cc(O)c(O)cc4CC3(O)COC2=C1O (configuration not stated)	HTRA1 inhibitor 45, SIAE primary 28, TCR CD3 inh 88 | HTRA1 conf 44 | BSA probe FL inactive | TCR-CD3 inh conf 93 | SIAE confirm inactive
O=c1c2ccccc2nc(COc2ccccc2)n1/N=C/c1cc([N+](=O)[O-])ccc1O	HTRA1 inhibitor 36, SIAE primary 20, TCR CD3 inh 23 | HTRA1 conf 47 | BSA probe FL inactive | TCR-CD3 inh conf 43 | SIAE confirm inactive
CCc1noc(C)c1C(=O)Oc1ccc(N(C)S(=O)(=O)c2ccc(C)cc2)cc1	none (no result: SIAE primary, Tn6 DDE FP, mABHD4 FP, Tn7 DDE FP, TCR CD3 inh)
Cc1ccc(OCC(=O)Nc2ccc3oc(=O)ccc3c2)cc1	none
Nc1cccc2c(=O)c3ccccc3[nH]c12	HTRA1 inhibitor 55, SIAE primary 30, mABHD4 FP 60 | HTRA1 conf inactive | ABHD4 confirm 41 | SIAE confirm inactive
CCOC(=O)[C@]12CCCCC/C=C\1N(Cc1ccc(OC)cc1)C(=O)[C@H]2CC(=O)NCCCCc1ccccc1	none (no result: HTRA1 inhibitor, TCR CD3 inh)
O=[N+]([O-])c1cc2oc3c(c2c(C=NCc2ccccc2)c1O)CCCC3	HTRA1 inhibitor 43, SIAE primary 28, mABHD4 FP 31 | HTRA1 conf 54 | ABHD4 confirm 31 | SIAE confirm inactive
CC(C)C[C@H]1COc2cc(Br)ccc2S(=O)(=O)N1Cc1cn(Cc2ccc(F)cc2)nn1	none (no result: HTRA1 inhibitor, TCR CD3 inh)
O=C1c2cccc3c(O)ccc(c23)C(=O)N1Cc1ccco1	HTRA1 inhibitor 44, SIAE primary 20, mABHD4 FP 49, Tn7 DDE FP 56, TCR CD3 inh 41 | HTRA1 conf 38 | BSA probe FL 67 | TCR-CD3 inh conf 47 | Tn7 DDE conf inactive | Tn7 DDE ctr inactive | ABHD4 confirm 45 | SIAE confirm 21
S=C(Nc1ccc(N2CCOCC2)cc1)Nc1ccc2nc(-c3ccco3)c(-c3ccco3)nc2c1	HTRA1 inhibitor 48, SIAE primary 21, mABHD4 FP 38 | HTRA1 conf inactive | ABHD4 confirm 42 | SIAE confirm inactive
CCNc1ccc(Br)cc(C(=O)/C=C/c2ccccc2Cl)c1=O	HTRA1 inhibitor 64, SIAE primary 22, mABHD4 FP 37 | HTRA1 conf inactive | ABHD4 confirm 43 | SIAE confirm inactive
Cc1cc(C(=O)N/N=C/c2cc([N+](=O)[O-])ccc2O)c2ccccc2n1	none
O=C(Nc1ccc(O)cc1)C1CC=CCC1 (configuration not stated)	HTRA1 inhibitor 48, SIAE primary 23 | HTRA1 conf 42 | SIAE confirm inactive
C[C@@H]1/C=C/CC(=O)N2[C@H](CC(=O)N[C@@H]1c1ccccc1)C[C@@H](C)[C@H]2c1ccccc1	none (no result: HTRA1 inhibitor, TCR CD3 inh)
